Reference: ChEMBL document CHEMBL5365494, “Bis-6-amidino-benzothiazole Derivative that Cures Experimental Stage 1 African Trypanosomiasis with a Single Dose” (J Med Chem, 2023)
Active and inactive are the calls of the source. The rule behind the calls is not given here.

Tests used:
[1] = Selectivity index, ratio of EC50 for cytotoxicity against rat L6 cells to EC50 for antitrypanosomal activity against bloodstream form of Trypanosoma brucei brucei 221a variant; format: toxicity, cell-based; settings: read-out: Ratio EC50
Procedure, shortened: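 L6 rat myoblasts seeded at 1×10^4 mL^-1 in RPMI-1640 with a compound concentration range for 6 days at 37 °C. Resazurin added for 6 h, then fluorescence read.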

[2] = Toxicity in BALB/c mouse infected with bioluminescent Trypanosoma brucei brucei GVR35-VSL2 expressing red-shifted luciferase assessed as shaking in animal at 20 mg/kg, po administered once daily for 4 days; format: organism-based; settings: in vivo, 96 h, time 4 day
Procedure, shortened: (§1)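 Infected BALB/c mice (bioluminescent T. brucei, 30,000 parasites) dosed i.p. or orally once daily for 4 days starting day 4 post-infection; observed for piloerection, hunching, shaking, lack of activity and body weight change.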

[3] = Drug uptake in blood stream form of Trypanosoma brucei at 10 ug/ml incubated for 6 hrs in presence of bafilomycin Al by fluorescence microscopy; format: ADME, tissue-based; settings: dose 10 µg/ml
Procedure, shortened: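 Bloodstream-form T. brucei incubated 6 h with compound 10 μg mL⁻¹ with or without 8 nM BafA1, then imaged by fluorescence microscopy.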

[4] = Toxicity in BALB/c mouse infected with bioluminescent Trypanosoma brucei brucei GVR35-VSL2 expressing red-shifted luciferase assessed as shaking in animal at 0.25 to 20 mg/kg, ip administered once daily for 4 days; format: organism-based; settings: in vivo, 96 h, dose 0.25-20 mg/kg, time 4 day; procedure, shortened: as §1
[5] = Drug localization in lysosomes of Trypanosoma brucei bloodstream form at 10 ug/ml measured after 6 hrs by TbCatL antibody based immunofluorescence microscopy; format: ADME, subcellular, Lysosome; settings: dose 10 µg/ml
Procedure, shortened: (§2)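 Parasites exposed to compound 10 μg mL⁻¹ for 6 h, with or without BafA1 8 nM; fixed 4% PFA, permeabilized 0.1% Triton X-100, blocked 1% BSA, rabbit anti-TbCatL 1:200 overnight at 4 °C, then Alexa 488 anti-rabbit 2 μg mL⁻¹ 1 h at 37 °C; fluorescence microscopy.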

Trypanosoma brucei [6] = test: Antitrypanosomal activity against blood stream form of Trypanosoma brucei 221a variant assessed as parasite growth inhibition at 0.15 to 4.8 nM preincubated for 24 hrs followed by subculturing with fresh medium with compounds and measured after 2 days by resazurin dye based fluorescence analysis; format: functional, organism-based; settings: dose 0.15-4.8 nM, time 3.0 day
Procedure, shortened: (§3)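 Bloodstream-form T. brucei seeded in flasks at 10^5 mL^-1 with a range of compound concentrations. Every 24 h parasites were sub-cultured back to 10^5 mL^-1 in continued compound presence, through day 10. Growth reported as cumulative parasite number. In a washout arm, parasites were exposed for 3 days, moved to compound-free medium and followed for 12 days.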

[7] = test system: Trypanosoma brucei brucei; test: Antitrypanosomal activity against stage-1 bioluminescent Trypanosoma brucei brucei GVR35-VSL2 expressing red-shifted luciferase infected in BALB/c mouse assessed as parasite killing by measuring reduction in bioluminescent signal at 20 mg/kg, ip administered as single dose starting from 4 days post infection and measured on 3 to 7 days by luciferase based bioluminescence assay; format: functional, organism-based; settings: time 3-7 day
Procedure, shortened: (§4)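 BALB/c mice infected with 30,000 bioluminescent bloodstream-form T. brucei; dosing i.p. or oral from 4 days post-infection, single or once daily for 4 days. Monitored by in vivo imaging after i.p. d-luciferin 150 mg kg⁻¹ under isoflurane, with total body flux from dorsal plus ventral images. Cure required negativity by both in vivo and ex vivo imaging.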

Trypanosoma brucei [8] = test: Induction of tetracycline dependent drug resistant in Trypanosoma brucei MiTat 1.2, clone 221a assessed as outgrowth of resistant parasites at 1 to 2 ng/ml measured for 10 days; format: functional; settings: dose 1-2 ng/ml, time 10.0 day
Trypanosoma brucei [9] = test: Resistant development in Trypanosoma brucei harboring aqp null mutants assessed as fold reduction in sensitivity incubated for 48 hrs by resazurin dye based analysis relative to control; format: functional
Procedure, shortened: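 Tbaqp null mutant bloodstream lines tested in the 48 h resazurin microtiter assay: 2.5×10^4 parasites mL^-1 at 37 °C, then 16 h with resazurin and fluorescence read-out. EC50 found for each line in triplicate.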

[10] = Drug localization in lysosomes of Trypanosoma brucei bloodstream form at 10 ug/ml by fluorescence microscopy; format: ADME, subcellular, Lysosome; settings: TDE = time-dependent effect, time 1-24 hrs, dose 10 µg/ml
Procedure, shortened: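 Bloodstream-form T. brucei incubated with compound 10 μg mL⁻¹ for 60 or 180 min or 24 h; fixed in 4% PFA, mounted with DAPI, imaged by fluorescence microscopy (ex 550/em 585 nm).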

[11] = Drug localization in lysosomes of Trypanosoma brucei bloodstream form at 10 ug/ml measured after 6 hrs in presence of bafilomycin Al by TbCatL antibody based immunofluorescence microscopy; format: ADME, subcellular, Lysosome; settings: dose 10 µg/ml; procedure, shortened: as §2
[12] = test system: Trypanosoma brucei brucei; test: Antitrypanosomal activity against stage-1 bioluminescent Trypanosoma brucei brucei GVR35-VSL2 expressing red-shifted luciferase infected in BALB/c mouse assessed as reduction in parasite growth without relapse at 5 to 20 mg/kg, ip administered once daily for 4 days starting from 4 days post infection by luciferase based bioluminescence assay; format: functional, organism-based; settings: dose 5-20 mg/kg, time 4.0 day; procedure, shortened: as §4
[13] = test system: Trypanosoma brucei brucei; test: Antitrypanosomal activity against stage-2 bioluminescent Trypanosoma brucei brucei GVR35-VSL2 expressing red-shifted luciferase infected in CD-1 mouse assessed as reduction in parasite growth at 10 to 20 mg/kg, ip administered daily for 3 days starting from 13 days post infection by bioluminescence based assay; format: functional, organism-based; settings: dose 10-20 mg/kg, time 3.0 day
[14] = Apparent permeability across basolateral to apical side in MDCK-MDR1 cells at 10 uM measured for 60 mins by LC-MS/MS analysis; format: ADME, cell-based, Canis lupus familiaris; settings: dog, mdck-mdr1, 1 h, 10 µM
Procedure, shortened: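 MDCKII-hMDR1 monolayers on inserts, compound 10 μM (1% DMSO) in duplicate, 60 min at 37 °C, bidirectional, with and without elacridar 2 μM. Amprenavir as P-gp control, Lucifer yellow for monolayer integrity; compound quantified by LC–MS/MS.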

[15] = Toxicity in BALB/c mouse infected with bioluminescent Trypanosoma brucei brucei GVR35-VSL2 expressing red-shifted luciferase assessed as body weight loss at 20 mg/kg, ip administered once daily for 4 days; format: organism-based; settings: in vivo, 96 h, time 4 day; procedure, shortened: as §1
[16] = Toxicity in BALB/c mouse infected with bioluminescent Trypanosoma brucei brucei GVR35-VSL2 expressing red-shifted luciferase assessed as hunching in animal at 20 mg/kg, po administered once daily for 4 days; format: organism-based; settings: in vivo, 96 h, time 4 day; procedure, shortened: as §1
Trypanosoma brucei [17] = test: Resistance development in blood stream form of Trypanosoma brucei assessed as fold increase in resistance at 10 ug/ml preincubated for 6 hrs with bafilomycin Al followed by compound addition and measured after 48 hrs by resazurin dye-based analysis; format: functional; settings: dose 10 µg/ml
Procedure, shortened: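 Bloodstream-form T. brucei pre-incubated 6 h in 4 or 8 nM bafilomycin A1, then given compound and kept in BafA1. The run then followed the 48 h microtiter resazurin assay: start at 2.5×10^4 mL^-1, 37 °C, 16 h resazurin, fluorescence ex 545/em 590 nm. Done in triplicate.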

Trypanosoma brucei [18] = test: Antitrypanosomal activity against blood stream form of Trypanosoma brucei 221a variant assessed as parasite growth inhibition measured after 48 hrs by resazurin dye based fluorescence analysis; format: functional, organism-based
Procedure, shortened: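 Bloodstream-form T. b. brucei 221a (MiTat1.2a) in modified Iscove's medium at 37 °C, started at 2.5×10^4 mL^-1 with a concentration range. After 48 h, resazurin was added for a further 16 h. Fluorescence read at ex 545/em 590 nm. EC50 and EC90 taken from three independent replicates.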

Trypanosoma brucei [19] = test: Antitrypanosomal activity against blood stream form of Trypanosoma brucei 221a variant assessed as lethality at >=1.2 nM incubated for 3 days followed by replacement with fresh medium without compound and measured for 12 days by resazurin dye based fluorescence analysis relative to control; format: functional; settings: time 3 day; procedure, shortened: as §3

Compound: CS(=O)(=O)O.CS(=O)(=O)O.N=C(N)c1ccc2nc(C3CCC(c4nc5ccc(C(=N)N)cc5s4)CC3)sc2c1 (stereo not given)
- selectivity ratio [1]: 26300
- Activity [2]: Non-Toxic
- Drug uptake [3]: Not Active
- Activity [4]: Non-Toxic
- Drug uptake [5]: Active
- Activity (Trypanosoma brucei [6]): Active
- Activity [7]: Active
- Activity (Trypanosoma brucei [8]): inactive
- fold change (FC) (Trypanosoma brucei [9]): 1.3
- Drug uptake [10]: Tde
- Drug uptake [11]: Not Active
- Activity [12]: Active
- Activity [13]: inactive
- Papp [14]: 0.4 10^-6 cm/s
- Activity [15]: < 10%
- Activity [16]: Non-Toxic
- fold change (FC) (Trypanosoma brucei [17]): 5
- EC50 (Trypanosoma brucei [18]; 48 h): 1 nM
- EC90 (Trypanosoma brucei [18]; time 48 hrs): 1 nM
- Activity (Trypanosoma brucei [19]): 100%
